Assay results from publication PMC3987113 (Toxicology and applied pharmacology, 2009).
“And” between values parts separate entries of the source, which are not always exact repeats. Identical values can stand only once. “Also recorded” adds a separate entry of the source. Like-named read-outs stand apart in the source and are kept apart here.

How the values were obtained:
[1] = Hepatic tissue level quantification by HRGC/HRMS; type: in vivo, C57BL/6 mice; settings: liver
[2] = test system: liver of immature, ovariectomized C57BL/6 mice; assay: Liver histopathology; type: in vivo
[3] = test system: Cyp2b10; assay: Dose-response modeling of microarray data; type: in vivo, C57BL/6 mice; settings: C57BL/6, mouse, liver, oral
[4] = test system: hepatic gene expression; assay: Dose-response modeling of microarray data; type: in vivo, C57BL/6 mice; settings: Mus musculus, 24 h
[5] = test system: Cyp2c55; assay: Dose-response modeling of microarray data; type: in vivo, C57BL/6 mice; settings: C57BL/6, mouse, liver, oral
[6] = Body and liver weights, 24 h dose-response study; type: in vivo, C57BL/6 mice; settings: for Liver weight / Relative liver weight / Body weight gain / Terminal body weight: 24 h; for Liver weight / Relative liver weight / Terminal body weight: mean ± SD, n=5; for Body weight gain: terminal body weight divided by body weight prior to dosing; for Terminal body weight: single gavage
How it was run: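 Immature ovariectomized female C57BL/6 mice, acclimatized 3 days, received a single oral gavage on PND 28 of 1, 3, 10, 30, 100 or 300 mg/kg test compound or sesame oil vehicle (0.1 ml), n=5 per group, sacrificed 24 h later. Compound was dissolved in acetone, diluted in sesame oil and the acetone evaporated under nitrogen. Analysis by ANOVA with Tukey's or Dunnett's post hoc test, p<0.05.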

[7] = test system: hepatic gene expression; assay: Hepatic gene expression, Agilent 4 x 44K microarrays; type: in vivo, C57BL/6 mice
[8] = Body and liver weights, time course study; type: in vivo, C57BL/6 mice; settings: for Liver weight / Relative liver weight / Body weight gain / Terminal body weight: 300 mg/kg PCB153 or 30 μg/kg TCDD, mean ± SD, n=5; for Body weight gain: terminal body weight divided by body weight prior to dosing
[9] = test system: hepatic gene expression; assay: QRT-PCR verification of hepatic gene expression; type: in vivo, C57BL/6 mice
[10] = 300 mg/kg PCB153 or 30 μg/kg TCDD
[11] = hepatic mRNA, 300 mg/kg PCB153, maximum fold change, |fold change|≥1.5, P1(t)≥0.985
[12] = hepatic mRNA, 300 mg/kg PCB153, maximum fold change, |fold change|≥1.5, P1(t)≥0.985, 300 mg/kg

Clc1cc(Cl)c(-c2cc(Cl)c(Cl)cc2Cl)cc1Cl [PCB153, 2,2′,4,4′,5,5′-hexachlorobiphenyl]
Hepatic PCB153 levels in dose-response study ([1]; 24 h, 1-300 mg/kg, significantly different from controls): dose-dependent increase in hepatic levels
Decrease of hepatic level after 7 days ([1]; 168 h vs 24 h, single gavage 300 mg/kg PCB153 or 30 μg/kg TCDD): ~ 3.3 fold
Hepatocellular hypertrophy, time course study ([2]; 300 mg/kg PCB153): increasing hypertrophic responses between 24 and 168 h; also recorded: induced hepatocellular hypertrophy between 24 and 168 h
Hepatocellular vacuolization, dose-response study ([2]; 300 mg/kg PCB153, 24 h): induced the highest levels of hepatocellular vacuolization
Hepatic lipid accumulation, Oil Red O staining [2, 10]: no fatty accumulation
Necrosis and immune (mixed) cell infiltration in liver [2, 10]: did not elicit immune cell infiltration or necrosis; also recorded: absent; also recorded: did not induce necrosis or immune cell infiltration
Hepatic inflammation ([2]; 300 mg/kg PCB153 or 30 μg/kg TCDD, time course): almost absent
Hepatocellular vacuolization, time course study ([2]; 300 mg/kg PCB153 or 30 μg/kg TCDD, Fig. 2 at 168 h): minimal vacuolization and hepatocellular hypertrophy
Hepatocellular hypertrophy, dose-response study ([2]; PCB153, 24 h): incidences of hypertrophy were not observed
ED50 at 24 h [3]: 38.1 mg/kg
ED50 ([4]; read-out: ED50, Abcc3): 2.9 mg/kg
ED50 ([4]; read-out: ED50, Entpd5): 34.2 mg/kg
ED50 ([4]; read-out: ED50, Nol3): 33.9 mg/kg
ED50 at 24 h [5]: 31.7 mg/kg
Liver weight ([6]; 1 mg/kg): 0.850 ± 0.121 g
Relative liver weight ([6]; 1 mg/kg): 0.059 ± 0.002
Body weight gain ([6]; 1 mg/kg): 1.1 ± 0.0
Terminal body weight ([6]; 1 mg/kg): 14.3 ± 1.8 g
Liver weight ([6]; 3 mg/kg): 0.865 ± 0.119 g
Relative liver weight ([6]; 3 mg/kg): 0.060 ± 0.002
Body weight gain ([6]; 3 mg/kg): 1.1 ± 0.0
Terminal body weight ([6]; 3 mg/kg): 14.4 ± 1.7 g
Liver weight ([6]; 10 mg/kg): 0.721 ± 0.073 g
Relative liver weight ([6]; 10 mg/kg): 0.056 ± 0.004
Body weight gain ([6]; 10 mg/kg): 1.1 ± 0.1
Terminal body weight ([6]; 10 mg/kg): 12.7 ± 1.1 g
Liver weight ([6]; 30 mg/kg): 0.836 ± 0.066 g
Relative liver weight ([6]; 30 mg/kg): 0.062 ± 0.001
Body weight gain ([6]; 30 mg/kg): 1.1 ± 0.0
Terminal body weight ([6]; 30 mg/kg): 13.4 ± 1.0 g
Liver weight ([6]; 100 mg/kg): 0.829 ± 0.071 g
Relative liver weight ([6]; 100 mg/kg): 0.060 ± 0.002
Body weight gain ([6]; 100 mg/kg): 1.1 ± 0.0
Terminal body weight ([6]; 100 mg/kg): 13.8 ± 1.1 g
Effect on relative liver weight (RLW), dose-response study ([6]; 300 mg/kg PCB153, 24 h): significantly increased RLW at 24 h
Liver weight ([6]; 300 mg/kg): 0.855 ± 0.152 g
Relative liver weight ([6]; 300 mg/kg): 0.067 ± 0.003
Body weight gain ([6]; 300 mg/kg): 1.1 ± 0.0
Terminal body weight ([6]; 300 mg/kg): 12.7 ± 1.9 g
Induction of CAR/PXR regulated genes Cyp2b10, Cyp3a11, Ces2, Insig2, Abcc3 ([7]; PCB153 dose-response study): dose-dependently induced
PCB153 fold change, Abcc3 [7, 11]: 1.9 fold
PCB153 fold change, Acsl3 [7, 11]: −3.1 fold
PCB153 fold change, Agpat4 [7, 11]: −1.9 fold
PCB153 fold change, Akr1b7 [7, 11]: 22.1 fold
PCB153 fold change, Akr1c20 [7, 11]: −2.3 fold
PCB153 fold change, Aox1 [7, 11]: 2.9 fold
PCB153 fold change, Cdca2 [7, 11]: 2.8 fold
PCB153 fold change, Cds2 [7, 11]: 1.7 fold
PCB153 fold change, Ces2 [7, 11]: 5.8 fold
PCB153 fold change, Cyp2b9 [7, 11]: 7.6 fold
PCB153 fold change, Cyp2b10 [7, 11]: 27.5 fold
PCB153 fold change, Cyp2b23 [7, 11]: 19.7 fold
PCB153 fold change, Cyp2c54 [7, 11]: 2.4 fold
PCB153 fold change, Cyp3a25 [7, 11]: 3.8 fold
PCB153 fold change, Dhfr [7, 11]: −2.1 fold
PCB153 fold change, Elovl6 [7, 11]: −3.8 fold
PCB153 fold change, Fasn [7, 11]: −3.9 fold
PCB153 fold change, Fmo5 [7, 11]: 3.0 fold
PCB153 fold change, Gadd45a [7, 11]: 2.0 fold
PCB153 fold change, Gpx2 [7, 11]: 1.7 fold
PCB153 fold change, Gsta2 [7, 11]: 4.1 fold
PCB153 fold change, Gstm4 [7, 11]: 4.0 fold
PCB153 fold change, Gstt3 [7, 11]: 1.7 fold
PCB153 fold change, Hmgcr [7, 11]: −5.3 fold
PCB153 fold change, Hsd17b2 [7, 11]: −2.0 fold
PCB153 fold change, Insig2 [7, 11]: 5.9 fold
PCB153 fold change, Mad1l1 [7, 11]: 2.4 fold
PCB153 fold change, Myc [7, 11]: 2.9 fold
PCB153 fold change, Nol3 [7, 11]: 4.9 fold
PCB153 fold change, Pla2g12a [7, 11]: 1.7 fold
PCB153 fold change, Slc1a4 [7, 11]: −2.5 fold
PCB153 fold change, Slc23a1 [7, 11]: 2.3 fold
PCB153 fold change, Smpd3 [7, 11]: 10.8 fold
PCB153 fold change, Srebf1 [7, 11]: −2.4 fold
PCB153 fold change, Srebf2 [7, 11]: −2.1 fold
PCB153 fold change, Ugdh [7, 11]: 2.5 fold
PCB153 fold change, Cyp2c55 [7, 12]: 48 fold and 48.4 fold
PCB153 fold change, Gadd45b [7, 12]: 10.7 fold
PCB153 fold change, Zwint [7, 12]: 1.8 fold
Ccl9 expression ([7]; hepatic mRNA, PCB153): induced expression
Down-regulation of Acsl3, Srebf1 and Srebf2 ([7]; hepatic mRNA, PCB153): −2.1 to −3.1 fold
Effect on relative liver weight (RLW), time course study ([8]; 300 mg/kg PCB153): increased (p<0.05) relative liver weight (RLW) at 72 and 168 h
Liver weight ([8]; 4 h): 0.712 ± 0.048 g
Relative liver weight ([8]; 4 h): 0.057 ± 0.001
Body weight gain ([8]; 4 h): 1.0 ± 0.0
Terminal body weight ([8]; 4 h after single gavage): 12.5 ± 0.8 g
Liver weight ([8]; 12 h): 0.730 ± 0.075 g
Relative liver weight ([8]; 12 h): 0.056 ± 0.003
Body weight gain ([8]; 12 h): 1.0 ± 0.0
Terminal body weight ([8]; 12 h after single gavage): 13.0 ± 0.6 g
Liver weight ([8]; 24 h): 0.813 ± 0.137 g
Relative liver weight ([8]; 24 h): 0.061 ± 0.009
Body weight gain ([8]; 24 h): 1.1 ± 0.0
Terminal body weight ([8]; 24 h after single gavage): 13.3 ± 0.9 g
Liver weight ([8]; 72 h): 1.086 ± 0.135 g
Relative liver weight ([8]; 72 h): 0.069 ± 0.007
Body weight gain ([8]; 72 h): 1.1 ± 0.0
Terminal body weight ([8]; 72 h after single gavage): 15.7 ± 0.7 g
Liver weight ([8]; 168 h): 1.280 ± 0.074 g
Relative liver weight ([8]; 168 h): 0.072 ± 0.002
Body weight gain ([8]; 168 h): 1.4 ± 0.1
Terminal body weight ([8]; 168 h after single gavage): 17.9 ± 1.2 g
Effect on body weight gain ([8]; any of the PCB153 doses or time points): No significant decreases in body weight gain
Induction of AhR-battery genes (Cyp1a1, Cyp1a2, Tiparp) ([9]; 300 mg/kg PCB153 compared to TCDD, Fig. 6A-B): modestly induced
Cyp1a2 induction ([9]; hepatic mRNA, time course, 30 μg/kg TCDD (Fig. 6A) or 300 mg/kg PCB153 (Fig. 6B)): ~ 1.8 fold
Elovl5 fold change ([9]; hepatic mRNA, time course, 300 mg/kg PCB153 or 30 μg/kg TCDD (Fig. 6A-B)): −1.9 fold
